Reference: ChEMBL document CHEMBL4725317 (Bioorg Med Chem Lett, 2020)

test system: not listed separately; experiment: Stability of compound in mouse liver microsomes assessed as parent compound remaining at 1 uM measured at 10 mins in presence of NADPH; type: ADME, Microsome; conditions: read-out: Stabilty
In short: (§1)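 Test compound at 1 μM with human, mouse or rat liver microsomes (0.5 mg/ml protein) plus NADPH cofactor; final solvents 0.01% DMSO, 0.05% acetonitrile; percent parent remaining at 10 min. Verapamil, cerivastatin and warfarin as positive controls. SD given when multiple batches were tested.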

Compound | remaining at 10 min, 1 µM [%]
C[C@]1(F)[C@H](O)[C@@H](O)[C@H](c2cc(Cc3cc4ccccc4s3)c(Cl)cc2O)O[C@@H]1CO | 105
COc1cc(O)c([C@@H]2O[C@H](CO)C(F)(F)[C@H](O)[C@H]2O)cc1Cc1ccc2c(c1)CCO2 | 91
COc1ccc(Cc2cc([C@@H]3O[C@H](CO)C(F)(F)[C@H](O)[C@H]3O)c(O)cc2Cl)cc1 | 97
COc1cc(O)c([C@@H]2O[C@H](CO)[C@@](C)(F)[C@H](O)[C@H]2O)cc1Cc1ccc2c(c1)OCCO2 | 98

test system: not listed separately; experiment: AUC (0 to infinity) in Sprague-Dawley rat at 2 mg/kg, iv or 10 mg/kg, po; type: ADME, organism-based; design: dose 10 mg/kg; conditions: in vivo
In short: (§2)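 Male Sprague Dawley rats dosed 2 mg/kg IV (vehicle 20% HPbCD) or 10 mg/kg PO (vehicle 0.5% Methocel); pharmacokinetic parameters derived from plasma exposure.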

Compound | AUC(0-inf) [ng·h/mL]
COc1ccc(Cc2cc([C@@H]3O[C@H](CO)C(F)(F)[C@H](O)[C@H]3O)c(O)cc2Cl)cc1 | 2700

test system: not listed separately; experiment: Oral bioavailability in Sprague-Dawley rat at 10 mg/kg; type: ADME, organism-based; conditions: in vivo; in short: as §2

Compound | bioavailability [%]
COc1ccc(Cc2cc([C@@H]3O[C@H](CO)C(F)(F)[C@H](O)[C@H]3O)c(O)cc2Cl)cc1 | 17.4
COc1cc(O)c([C@@H]2O[C@H](CO)[C@@](C)(F)[C@H](O)[C@H]2O)cc1Cc1ccc2c(c1)OCCO2 | 21.8

test system: not listed separately; experiment: Stability of compound in human liver microsomes assessed as parent compound remaining at 1 uM measured at 10 mins in presence of NADPH; type: ADME, Microsome; conditions: liver microsomes, read-out: Stabilty; in short: as §1

Compound | remaining at 10 min, 1 µM [%]
C[C@]1(F)[C@H](O)[C@@H](O)[C@H](c2cc(Cc3cc4ccccc4s3)c(Cl)cc2O)O[C@@H]1CO | 89
COc1cc(O)c([C@@H]2O[C@H](CO)C(F)(F)[C@H](O)[C@H]2O)cc1Cc1ccc2c(c1)CCO2 | 100
COc1ccc(Cc2cc([C@@H]3O[C@H](CO)C(F)(F)[C@H](O)[C@H]3O)c(O)cc2Cl)cc1 | 90
COc1cc(O)c([C@@H]2O[C@H](CO)[C@@](C)(F)[C@H](O)[C@H]2O)cc1Cc1ccc2c(c1)OCCO2 | 103

test system: not listed separately; experiment: Tmax in Sprague-Dawley rat at 2 mg/kg, iv or 10 mg/kg, po; type: ADME, organism-based; conditions: in vivo; in short: as §2

Compound | Tmax [min]
COc1ccc(Cc2cc([C@@H]3O[C@H](CO)C(F)(F)[C@H](O)[C@H]3O)c(O)cc2Cl)cc1 | 25.2
COc1cc(O)c([C@@H]2O[C@H](CO)[C@@](C)(F)[C@H](O)[C@H]2O)cc1Cc1ccc2c(c1)OCCO2 | 15

test system: not listed separately; experiment: Half life in Sprague-Dawley rat at 2 mg/kg, iv; type: ADME, organism-based; conditions: in vivo; in short: as §2

Compound | half-life [min]
COc1ccc(Cc2cc([C@@H]3O[C@H](CO)C(F)(F)[C@H](O)[C@H]3O)c(O)cc2Cl)cc1 | 291
COc1cc(O)c([C@@H]2O[C@H](CO)[C@@](C)(F)[C@H](O)[C@H]2O)cc1Cc1ccc2c(c1)OCCO2 | 91.2

test system: Rattus norvegicus; experiment: Hypoglycemic activity in overnight fasted Sprague-Dawley rat assessed as percent reduction in blood glucose AUC at 10 mg/kg, po measured after 4 hrs post glucose challenge by OGTT relative to control; type: functional; design: scale not given: the % may be the effect or the level left; conditions: not given
In short: (§3)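 Overnight-fasted SD rats dosed orally at 1 or 10 mg/kg in 0.5% Methocel (vehicle controls) 60 min before oral glucose challenge. […] N=8 per group; mean ± SEM; one-way ANOVA-Dunnett.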

Compound | Activity [%]
COc1ccc(Cc2cc([C@@H]3O[C@H](CO)C(F)(F)[C@H](O)[C@H]3O)c(O)cc2Cl)cc1 | 62.8

test system: not listed separately; experiment: Stability of compound in rat liver microsomes assessed as parent compound remaining at 1 uM measured at 10 mins in presence of NADPH; type: ADME, Microsome; conditions: liver microsomes, read-out: Stabilty; in short: as §1

Compound | remaining at 10 min, 1 µM [%]
C[C@]1(F)[C@H](O)[C@@H](O)[C@H](c2cc(Cc3cc4ccccc4s3)c(Cl)cc2O)O[C@@H]1CO | 15
COc1cc(O)c([C@@H]2O[C@H](CO)C(F)(F)[C@H](O)[C@H]2O)cc1Cc1ccc2c(c1)CCO2 | 70
COc1ccc(Cc2cc([C@@H]3O[C@H](CO)C(F)(F)[C@H](O)[C@H]3O)c(O)cc2Cl)cc1 | 58
COc1cc(O)c([C@@H]2O[C@H](CO)[C@@](C)(F)[C@H](O)[C@H]2O)cc1Cc1ccc2c(c1)OCCO2 | 101

test system: not listed separately; experiment: Clearance in Sprague-Dawley rat at 2 mg/kg, iv or 10 mg/kg, po; type: ADME, organism-based; conditions: in vivo; in short: as §2

Compound | clearance [mL/min/kg]
COc1ccc(Cc2cc([C@@H]3O[C@H](CO)C(F)(F)[C@H](O)[C@H]3O)c(O)cc2Cl)cc1 | 10.9
COc1cc(O)c([C@@H]2O[C@H](CO)[C@@](C)(F)[C@H](O)[C@H]2O)cc1Cc1ccc2c(c1)OCCO2 | 72

target: T1, Sodium/glucose cotransporter 2 (Homo sapiens) (UniProt P31639); experiment: Inhibition of human SGLT2 expressed in CHO cells assessed as reduction in [14C]-methyl-alpha -D-glucopyranoside accumulation at 0.3 uM relative to control; type: cell-based; conditions: not given
T1 sequence (whole entry): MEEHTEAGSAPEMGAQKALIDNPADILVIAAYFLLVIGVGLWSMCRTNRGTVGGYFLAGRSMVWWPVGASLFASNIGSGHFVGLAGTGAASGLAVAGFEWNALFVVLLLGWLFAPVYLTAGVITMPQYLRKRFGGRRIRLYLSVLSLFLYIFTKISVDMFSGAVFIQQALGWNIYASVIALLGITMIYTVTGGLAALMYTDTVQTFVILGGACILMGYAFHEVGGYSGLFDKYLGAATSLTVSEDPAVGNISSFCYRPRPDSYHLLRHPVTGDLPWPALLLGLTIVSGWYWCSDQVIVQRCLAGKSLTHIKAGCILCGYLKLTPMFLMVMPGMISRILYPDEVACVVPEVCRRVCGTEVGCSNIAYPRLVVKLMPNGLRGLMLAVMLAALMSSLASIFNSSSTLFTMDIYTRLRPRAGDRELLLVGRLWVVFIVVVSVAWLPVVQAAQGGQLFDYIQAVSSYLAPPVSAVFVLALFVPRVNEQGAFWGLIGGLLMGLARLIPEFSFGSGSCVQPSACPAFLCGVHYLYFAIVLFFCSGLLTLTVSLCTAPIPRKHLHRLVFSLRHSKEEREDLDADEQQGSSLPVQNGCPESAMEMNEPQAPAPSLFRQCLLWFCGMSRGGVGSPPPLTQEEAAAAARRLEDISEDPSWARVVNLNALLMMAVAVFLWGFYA
In short: (§4)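 CHO cells expressing human SGLT1 or SGLT2; inhibition of [14C]methyl D-glucopyranoside (AMG) accumulation measured with test compound at 0.3 μM.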

Compound | inhibition [%]
COc1cc(OC)c([C@@H]2O[C@H](CO)[C@@](C)(F)[C@H](O)[C@H]2O)cc1Cc1ccc2c(c1)OCCO2 | 59
COc1cc(Cl)c(Cc2ccc3c(c2)OCCO3)cc1[C@@H]1O[C@H](CO)C(F)(F)[C@H](O)[C@H]1O | 78
COc1cc(O)c([C@@H]2O[C@H](CO)[C@@](C)(F)[C@H](O)[C@H]2O)cc1Cc1ccc2c(c1)CCCO2 | 67

test system: not listed separately; experiment: Cmax in Sprague-Dawley rat at 2 mg/kg, iv or 10 mg/kg, po; type: ADME, organism-based; design: dose 10 mg/kg; conditions: in vivo; in short: as §2

Compound | Cmax [ng/mL]
COc1ccc(Cc2cc([C@@H]3O[C@H](CO)C(F)(F)[C@H](O)[C@H]3O)c(O)cc2Cl)cc1 | 549
COc1cc(O)c([C@@H]2O[C@H](CO)[C@@](C)(F)[C@H](O)[C@H]2O)cc1Cc1ccc2c(c1)OCCO2 | 274

target: T2, Sodium/glucose cotransporter 1 (Homo sapiens) (UniProt P13866); experiment: Inhibition of human SGLT1 expressed in CHO cells assessed as reduction in [14C]-methyl-alpha -D-glucopyranoside accumulation at 0.3 uM relative to control; type: cell-based; conditions: not given; in short: as §4
T2 sequence (whole entry): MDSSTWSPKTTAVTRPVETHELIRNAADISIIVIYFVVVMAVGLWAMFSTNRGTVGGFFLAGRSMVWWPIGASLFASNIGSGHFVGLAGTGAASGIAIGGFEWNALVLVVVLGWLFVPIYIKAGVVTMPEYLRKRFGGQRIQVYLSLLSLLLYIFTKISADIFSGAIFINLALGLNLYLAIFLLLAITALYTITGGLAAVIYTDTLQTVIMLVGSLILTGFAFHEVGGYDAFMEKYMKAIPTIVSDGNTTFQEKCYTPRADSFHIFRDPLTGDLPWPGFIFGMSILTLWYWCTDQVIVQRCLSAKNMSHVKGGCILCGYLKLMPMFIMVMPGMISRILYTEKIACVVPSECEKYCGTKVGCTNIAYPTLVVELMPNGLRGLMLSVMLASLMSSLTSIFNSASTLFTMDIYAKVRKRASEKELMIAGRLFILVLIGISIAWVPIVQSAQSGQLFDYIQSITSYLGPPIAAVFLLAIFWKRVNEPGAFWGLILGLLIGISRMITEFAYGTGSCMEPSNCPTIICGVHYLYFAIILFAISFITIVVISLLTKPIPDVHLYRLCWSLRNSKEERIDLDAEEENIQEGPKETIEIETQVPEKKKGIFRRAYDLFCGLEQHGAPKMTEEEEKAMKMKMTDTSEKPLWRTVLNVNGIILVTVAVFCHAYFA

Compound | inhibition [%]
COc1cc(OC)c([C@@H]2O[C@H](CO)[C@@](C)(F)[C@H](O)[C@H]2O)cc1Cc1ccc2c(c1)OCCO2 | 25
COc1cc(Cl)c(Cc2ccc3c(c2)OCCO3)cc1[C@@H]1O[C@H](CO)C(F)(F)[C@H](O)[C@H]1O | 37
COc1cc(O)c([C@@H]2O[C@H](CO)[C@@](C)(F)[C@H](O)[C@H]2O)cc1Cc1ccc2c(c1)CCCO2 | 31

test system: Rattus norvegicus; experiment: In vivo inhibition of SGLT1/2 in overnight fasted po dosed Sprague-Dawley rat assessed as reduction in blood glucose by OGTT; type: functional, organism-based; conditions: dose mg/kg 1-10

Compound | inhibition
COc1ccc(Cc2cc([C@@H]3O[C@H](CO)C(F)(F)[C@H](O)[C@H]3O)c(O)cc2Cl)cc1 | Dose-dependent effect

test system: not listed separately; experiment: Volume of distribution at steady state in Sprague-Dawley rat at 2 mg/kg, iv or 10 mg/kg, po; type: ADME, organism-based; conditions: in vivo, read-out: Vdss; in short: as §2

Compound | Vd [L/kg]
COc1ccc(Cc2cc([C@@H]3O[C@H](CO)C(F)(F)[C@H](O)[C@H]3O)c(O)cc2Cl)cc1 | 1.89
COc1cc(O)c([C@@H]2O[C@H](CO)[C@@](C)(F)[C@H](O)[C@H]2O)cc1Cc1ccc2c(c1)OCCO2 | 2.41

test system: not listed separately; experiment: In vivo inhibition of SGLT1/2 in overnight fasted Sprague-Dawley rat assessed as amount of urinary glucose excretion assessed per 4 hrs at 1 mg/kg, po; type: functional; conditions: not given; in short: as §3

Compound | Activity [g]
COc1ccc(Cc2cc([C@@H]3O[C@H](CO)C(F)(F)[C@H](O)[C@H]3O)c(O)cc2Cl)cc1 | 0.099

test system: Rattus norvegicus; experiment: Hypoglycemic activity in overnight fasted Sprague-Dawley rat assessed as percent reduction in blood glucose AUC at 1 mg/kg, po measured after 4 hrs post glucose challenge by OGTT relative to control; type: functional; design: scale not given: the % may be the effect or the level left; conditions: not given; in short: as §3

Compound | Activity [%]
COc1ccc(Cc2cc([C@@H]3O[C@H](CO)C(F)(F)[C@H](O)[C@H]3O)c(O)cc2Cl)cc1 | 38.4
